For orientation: IC50 means the concentration at which inhibition is half-maximal. The fraction unbound is free concentration divided by total concentration. What is called inhibition in vivo is the drop in the measured response relative to a control, in per cent. A word on the CC50: it is the concentration that lowers cell viability or growth by half.

For series [1], the system named is Plasmodium falciparum. As to the kind of experiment: Antiplasmodial activity against chloroquine-sensitive Plasmodium falciparum 3D7 infected in human O positive erythrocytes after 48 hrs by SYBR green-I based fluorescence assay. It is filed as functional, organism-based. The following applies: 3D7, 48 h. The method, boiled down: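 3D7 was cultured at 37 °C, 5% CO₂, in O+ human erythrocytes at 5% hematocrit, in RPMI 1640 with 2% human serum, 0.2% NaHCO₃, 0.5% Albumax II, hypoxanthine and gentamicin. Cultures were sorbitol-synchronized (mostly late rings/early trophozoites). Drugs from DMSO stocks were serially diluted in triplicate wells (final DMSO ≤0.001%) and incubated 48 h. Read-out was SYBR Green I in lysis buffer, 1 h dark RT, ex 485/em 530 nm. EC₅₀ was taken as 50% fluorescence reduction, as the mean of triplicate experiments.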

Series [2] concerns Plasmodium falciparum. Nature of the series: Ratio of chloroquine IC50 to Compound IC50 for chloroquine-sensitive Plasmodium falciparum 3D7. Type of series: functional.
Series [3] in a line: Intestinal absorption in human. It is filed as ADME, organism-based. The following applies: in vivo, read-out: HIA.
Series [4] in a line: Plasma protein binding in human. It is filed as ADME, organism-based.
In the next series the test system is Mus musculus. As to the kind of experiment: Toxicity in Plasmodium berghei NK65 infected in Swiss mouse assessed as mouse mortality at 50 mg/kg, ip administered 2 hrs postinfection daily for 4 days measured on day 5. It is filed as organism-based. More on the design: dose 50 mg/kg, route intraperitoneal. The following applies: in vivo. In outline: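 Swiss male mice (20 ± 2 g) were infected on day 0 with 10⁷ parasitized cells and kept in groups of five. Compound was given i.p. at 50 mg/kg/day, starting 2 h after infection on day 0 and continuing through day 3. Untreated (blank) and chloroquine (5 mg/kg/day) groups served as controls.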

In series [5] the test system is Plasmodium berghei. Nature of the series: Antimalarial activity against Plasmodium berghei NK65 infected in Swiss mouse assessed as inhibition of parasitemia at 25 mg/kg, ip administered 2 hrs postinfection daily for 4 days measured on day 5. Type of series: functional. The following applies: route intraperitoneal. The method, boiled down: (§1)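 Swiss male mice (20 ± 2 g) were infected on day 0 with 10⁷ parasitized cells, in groups of five. Dosing was i.p. at 50 or 25 mg/kg/day from day 0 (2 h post-infection) to day 3. Parasitemia on day 4 was counted from Giemsa-stained tail thin smears (≥9000 RBC, 1000×). Results were compared with untreated and CQ 5 mg/kg/day controls, and % inhibition was calculated relative to untreated parasitemia.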

Series [6] can be described thus: Cytotoxicity against african green monkey CV1 cells. It is filed as cell-based, CV-1. The following applies: chlorocebus aethiops.
Series [7] relates to Plasmodium berghei. As to the kind of experiment: Antimalarial activity against Plasmodium berghei NK65 infected in Swiss mouse assessed as inhibition of parasitemia at 50 mg/kg, ip administered 2 hrs postinfection daily for 4 days measured on day 5. Type of series: functional. The following applies: route intraperitoneal. In outline:
as §1

As for `COc1ccccc1CC1(O)c2ccccc2C2=NCCN21` (stereo unspecified), the half-inhibitory concentration (IC50) in the series with Plasmodium falciparum [1] is > 35 µM. Moreover, in the series with Plasmodium falciparum [2], the “Ratio IC50” value is on record as <1.
For `COc1cccc(CC2(O)c3ccccc3C3=NCCN32)c1` (stereo unspecified), 8.36 µM corresponded to half-maximal inhibition with Plasmodium falciparum [1] (IC50). For the same compound, the “Ratio IC50” value with Plasmodium falciparum [2] is given as <1.
Turning to `Oc1ccc(CC2(O)c3ccccc3C3=NCCN32)cc1` (stereo unspecified), the IC50 in the series on Plasmodium falciparum [1] was > 35 µM. For the same compound, in the series with Plasmodium falciparum [2], the “Ratio IC50” value is listed as <1.
For `OC1(Cc2ccc(F)cc2F)c2ccccc2C2=NCCN21` (stereo unspecified) the same measures were 33.3 µM and <1.
For `OC1(Cc2cc(F)cc(F)c2)c2ccccc2C2=NCCN21` (stereo unspecified) the same measures were > 35 µM and <1.
In the case of `Oc1ccc(CC2(O)c3ccccc3C3=NCCN32)cc1Cl` (stereo unspecified), the half-inhibitory concentration (IC50) in the series with Plasmodium falciparum [1] is > 35 µM. The “Ratio IC50” value in the series on Plasmodium falciparum [2] is given as <1.
For `OC1(Cc2cccs2)c2ccccc2C2=NCCN21` (stereo unspecified) the same measures were 19.6 µM and <1.
In the same order, the values of `OC1(Cc2ccsc2)c2ccccc2C2=NCCN21` (stereo unspecified) are 6.6 µM and <1.
For `Cn1c(CC2(O)c3ccccc3C3=NCCN32)cc2ccccc21` (stereo unspecified) the same measures were 13.5 µM and <1.
Regarding `CSc1ccc(CC2(O)c3ccccc3-c3nc4ccccc4n32)cc1` (stereo unspecified), the IC50 with Plasmodium falciparum [1] is > 27 µM. Also, the “Ratio IC50” value with Plasmodium falciparum [2] is given as <1.
In the same order, the values of `CSc1ccc(CC2(O)c3ccccc3-c3nc4cc(C)ccc4n32)cc1` (stereo unspecified) are 15.6 µM and <1.
In the same order, the values of `OC1(Cc2ccc3ccccc3c2)c2ccccc2-c2nc3ccccc3n21` (stereo unspecified) are > 30 µM and <1.
Consider `OC1(Cc2ccc3ccccc3c2)c2ccccc2C2=NCCN21` (stereo unspecified), for which inhibition with Plasmodium falciparum [1] was half-maximal at 0.06 µM (IC50). In addition, in the series with Plasmodium falciparum [2], the “Ratio IC50” value is recorded as 16.7. The Fa in series [3] is > 95%. Moreover, the free fraction (fraction unbound) in series [4] was > 0.1. Besides, the Activity result in the series with Mus musculus was “Toxic”. Also, in the series with Plasmodium berghei [5], the inhibition in vivo at 25 mg/kg amounted to 87%.
In the series with Plasmodium falciparum [1], `OC1(Cc2ccccc2Cl)c2ccccc2C2=NCCN21` (stereo unspecified) had an IC50 of 15.2 µM. For the same compound, in the series on Plasmodium falciparum [2], the “Ratio IC50” value was <1.
As to `CSc1ccc(CC2(O)c3ccccc3C3=NCCN32)cc1` (stereo unspecified), the IC50 with Plasmodium falciparum [1] was found to be 0.06 µM. For the same compound, the “Ratio IC50” value in the series with Plasmodium falciparum [2] amounted to 16.7. The Fa in series [3] is > 95%. The free fraction (fraction unbound) in series [4] was > 0.1. Also, the CC50 in series [6] was > 24 µM. Moreover, in the series on Plasmodium berghei [7], the inhibition in vivo at 50 mg/kg amounted to 84%.
For the compound `OC1(Cc2ccc(Cl)c(Cl)c2)c2ccccc2C2=NCCN21` (stereo unspecified), in the series with Plasmodium falciparum [1], the IC50 is 0.3 µM. Further, in the series on Plasmodium falciparum [2], the “Ratio IC50” value is reported as 3.3. Moreover, the Fa in series [3] was > 95%. The unbound share (fraction unbound) in series [4] was > 0.1. In the series with Mus musculus, the Activity entry is “Toxic”. For the same compound, the inhibition in vivo at 25 mg/kg with Plasmodium berghei [5] came to 19%.
Compound `OC1(Cc2ccc(F)cc2)c2ccccc2C2=NCCN21` (stereo unspecified) came in with an IC50 in the series with Plasmodium falciparum [1] of 4.2 µM. Further, the “Ratio IC50” value in the series on Plasmodium falciparum [2] is recorded as <1.
Take `OC1(Cc2ccc(Cl)cc2)c2ccccc2C2=NCCN21` (stereo unspecified): in the series with Plasmodium falciparum [2], the “Ratio IC50” value is 8.3. Besides, the Fa in series [3] is > 95%. In addition, in series [4], the fraction unbound is > 0.1. Besides, in series [6], the 50% cytotoxic concentration (CC50) was > 16 µM. Further, in the series on Plasmodium berghei [7], the inhibition in vivo at 50 mg/kg came to 7%.
As to `OC1(Cc2ccc(Cl)cc2Cl)c2ccccc2C2=NCCN21` (stereo unspecified), the IC50 in the series on Plasmodium falciparum [1] came to 8.8 µM. Moreover, the “Ratio IC50” value in the series on Plasmodium falciparum [2] is recorded as <1.
Turning to `OC1(Cc2cccc3ccccc23)c2ccccc2C2=NCCN21` (stereo unspecified), in the series with Plasmodium falciparum [1], half-maximal inhibition (IC50) was put at 16.3 µM. Further, in the series on Plasmodium falciparum [2], the “Ratio IC50” value is given as <1. The cytotoxic concentration (CC50) in series [6] was > 15 µM.
For `COc1ccc(CC2(O)c3ccccc3C3=NCCN32)cc1` (stereo unspecified), the IC50 in the series with Plasmodium falciparum [1] stood at 0.24 µM. In addition, in the series on Plasmodium falciparum [2], the “Ratio IC50” value was determined as 4.2. Besides, the Fa in series [3] is > 95%. The fraction unbound in series [4] was > 0.1. The inhibition in vivo at 50 mg/kg with Plasmodium berghei [7] turned out to be 23%.
In the series on Plasmodium falciparum [1], `COc1ccc(CC2(O)c3ccccc3C3=NCCN32)cc1OC` (stereo unspecified) displayed an IC50 of 27.6 µM. Moreover, the “Ratio IC50” value in the series with Plasmodium falciparum [2] is <1. The 50% cytotoxic concentration (CC50) in series [6] was > 30 µM.
As to `OC1(Cc2ccc3c(c2)OCO3)c2ccccc2C2=NCCN21` (stereo unspecified), the IC50 in the series on Plasmodium falciparum [1] is 2.2 µM. Also, the “Ratio IC50” value in the series on Plasmodium falciparum [2] was <1. The Fa in series [3] is > 95%. For the same compound, the fraction unbound in series [4] is > 0.1. The cytotoxic concentration (CC50) in series [6] is > 32 µM. Also, in the series on Plasmodium berghei [7], the inhibition in vivo at 50 mg/kg is 53%.
`OC1(Cc2ccccc2)c2ccccc2C2=NCCN21` (stereo unspecified) displayed an IC50 in the series with Plasmodium falciparum [1] of 37.8 µM. In addition, in the series with Plasmodium falciparum [2], the “Ratio IC50” value is listed as <1.
In turn, `COc1cc(CC2(O)c3ccccc3C3=NCCN32)cc(OC)c1OC` (stereo unspecified) had an IC50 in the series with Plasmodium falciparum [1] of 1.49 µM. Moreover, in the series on Plasmodium falciparum [2], the “Ratio IC50” value is <1. The Fa in series [3] was > 95%. In series [4], the unbound share (fraction unbound) is > 0.1. In addition, the inhibition in vivo at 50 mg/kg with Plasmodium berghei [7] is < 5%.
Regarding `CSc1ccc(C=C2c3ccccc3C(=O)N2c2cc(Cl)ccc2N)cc1` (mixture of isomers), in the series with Plasmodium falciparum [1], the midpoint of inhibition, the IC50, lay at 13.9 µM. In addition, the “Ratio IC50” value with Plasmodium falciparum [2] was <1.
In the same order, the values of `Nc1ccc(Cl)cc1N1C(=O)c2ccccc2C1=Cc1ccc2ccccc2c1` (mixture of isomers) are 10 µM and <1.

The values above are taken from ChEMBL document CHEMBL1833920, “Antimalarial activity of imidazo[2,1-a]isoindol-5-ol derivatives and related compounds” (Eur J Med Chem, 2011).
